Measurements reported in ChEMBL document CHEMBL4715802, “Novel Irreversible Agonists Acting at the A Adenosine Receptor” (J Med Chem, 2016).
Activity calls are given as the source filed them. The rule behind the calls is not given here.

Legend:
[1] = target: T1, Adenosine receptor A1 (Homo sapiens) (UniProt P30542); assay: Irreversible agonist activity at human adenosine A1 receptor expressed in Flp-In-CHO cells assessed as induction of positive change of cellular impedance at 1 uM incubated for 2 hrs by xCELLigence real-time cell analysis; assay type: cell-based; conditions: filed as agonist
T1 sequence (whole entry): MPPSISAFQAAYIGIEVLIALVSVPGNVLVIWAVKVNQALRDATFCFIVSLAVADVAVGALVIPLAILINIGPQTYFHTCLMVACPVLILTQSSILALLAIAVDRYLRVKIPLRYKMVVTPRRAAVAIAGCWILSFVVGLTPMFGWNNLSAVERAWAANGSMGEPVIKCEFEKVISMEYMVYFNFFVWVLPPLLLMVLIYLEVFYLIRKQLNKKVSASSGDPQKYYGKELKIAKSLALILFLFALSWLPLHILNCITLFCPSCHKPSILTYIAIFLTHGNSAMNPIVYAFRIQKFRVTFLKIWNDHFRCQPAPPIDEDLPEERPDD
Summary of the method: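 A1AR-FlpInCHO cells were serum-starved for about 18 h and equilibrated for at least 1 h at 37°C. 1 µM agonist or vehicle was added and impedance was recorded at 15 s intervals. […] Three experiments in duplicate.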

Flp-In-CHO [2] = assay: Stimulation of ERK1/2 phosphorylation in Flp-In-CHO cells incubated for 5 mins; assay type: cell-based; conditions: Cricetulus griseus
Summary of the method: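 A1AR-FlpInCHO cells were seeded at 4×10^4/well and serum-starved for about 18 h. Cells were stimulated with agonist for 5 min at 37°C, then lysed, and pERK1/2 was detected by SureFire. […] Curves were fitted for pEC50 and Emax. Three experiments in duplicate.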

[3] = target: T1, Adenosine receptor A1 (Homo sapiens); assay: Binding affinity to human adenosine A1 receptor expressed in Flp-In-CHO cell membranes assessed as [3H]DPCPX binding level at 10 uM incubated for 1 hr followed by washing by liquid scintillation counting based equilibrium radioligand binding assay; conditions: Cell membrane
Summary of the method: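 Membranes from A1AR-FlpInCHO cells were pre-incubated with 10 µM ligand in PBS with 1 unit ADA for 1 h at 37°C. They were then washed 3× with PBS, with 1 h at 37°C between washes, and resuspended in HME buffer. [3H]DPCPX at 0.1–12 nM was bound for 1 h at 37°C, filtered and β-counted. Nonspecific binding was defined with 1 µM SLV320. Results are expressed as % of buffer-pretreated Bmax, from three experiments in duplicate.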

[4] = target: T1, Adenosine receptor A1 (Homo sapiens); assay: Binding affinity to human adenosine A1 receptor expressed in Flp-In-CHO cell membranes assessed as basal [35S]GTP-gamma-S incorporation level at 10 uM incubated for 40 mins followed by washing by liquid scintillation counting; conditions: Cell membrane
Summary of the method: (§1)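 Membranes were pretreated with 10 µM ligand and washed as for the [3H]DPCPX assay. […] 300 pM [35S]GTPγS was then added for 40 min at 20°C, followed by filtration and counting. Values are normalised to NECA-stimulated vehicle-pretreated membranes.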

[5] = target: T1, Adenosine receptor A1 (Homo sapiens); assay: Binding affinity to human adenosine A1 receptor expressed in NECA-pre-treated Flp-In-CHO cell membranes assessed as [35S]GTP-gamma-S incorporation level at 10 uM incubated for 40 mins followed by washing by liquid scintillation counting; conditions: Cell membrane; summary of the method: as §1
[6] = target: T1, Adenosine receptor A1 (Homo sapiens); assay: Binding affinity to human adenosine A1 receptor expressed in Sf9 cells assessed protein melting temperature at 10 uM incubated for 30 mins by Thermo-fluor assay; assay type: cell membranes; conditions: Cell membrane, filed as agonist
Summary of the method: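 Human A1AR was purified from Sf9 cells in LMNG/CHS. 0.2 µg receptor was incubated with 10 µM compound for 20 h at 4°C in HEPES pH 7.5 buffer with ADA. CPM dye at 10 µM final was added for 30 min at rt. The sample was heated from 4 to 80°C in 3° steps, holding 90 s each, and fluorescence was read at 380/470 nm to derive Tm. Three experiments in duplicate.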

Flp-In-CHO [7] = assay: Effect on forskolin-induced cAMP accumulation in Flp-In-CHO cells incubated for 30 mins by LANCE cAMP detection assay; assay type: functional, cell-based; conditions: Cricetulus griseus
[8] = target: T1, Adenosine receptor A1 (Homo sapiens); conditions: Sf9, Cell membrane, filed as agonist, dose 10.0 µM, time 30.0 min
Adenosine receptor A1 [9] = target: T2, Adenosine receptor A1 (Homo sapiens, UniProt P30542); assay: Irreversible agonist activity at human adenosine A1 receptor expressed in Flp-In-CHO cells assessed as stimulation of ERK1/2 phosphorylation incubated for 5 mins; assay type: cell-based
T2 sequence (P30542 whole entry): T1 sequence (whole entry)

[10] = target: T1, Adenosine receptor A1 (Homo sapiens); assay: Irreversible agonist activity at human adenosine A1 receptor expressed in Flp-In-CHO cells assessed as induction of positive change of cellular impedance at 1 uM incubated for 1.5 hrs followed by addition of 1 uM A1AR selective antagonist SLV320 by xCELLigence real-time cell analysis; assay type: cell-based; conditions: filed as agonist
Summary of the method: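 A1AR-FlpInCHO cells were seeded at 4×10^4/well, serum-starved for about 18 h, and equilibrated in the impedance reader for at least 1 h at 37°C. Cells were exposed to 1 µM agonist and impedance was recorded every 15 s. After about 1.5–1.7 h, 1 µM SLV320 was added and recording continued. […] Three experiments in duplicate.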

Adenosine receptor A1 [11] = target: T2, Adenosine receptor A1; assay: Irreversible agonist activity at human adenosine A1 receptor expressed in Flp-In-CHO cells assessed as effect on forskolin-induced cAMP accumulation incubated for 30 mins by LANCE cAMP detection assay; assay type: functional, cell-based
Summary of the method: (§2)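 For Gi/o-coupled A1 or A3 FlpInCHO cells, cells were preincubated for 30 min at 37°C in stimulation buffer containing 10 µM rolipram. Agonist (10 pM–10 µM) was then added with 3 µM forskolin for 30 min at 37°C. The reaction was stopped with ethanol, cells were lysed, and cAMP was read by LANCE TR-FRET. Three to four experiments in duplicate.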

Adenosine receptor A2b = target: T3, Adenosine receptor A2b (Homo sapiens, UniProt P29275); assay: Irreversible agonist activity at human adenosine A2B receptor expressed in Flp-In-CHO cells assessed as effect on forskolin-induced cAMP accumulation incubated for 30 mins by LANCE cAMP detection assay; assay type: functional, cell-based
T3 sequence (P29275 whole entry): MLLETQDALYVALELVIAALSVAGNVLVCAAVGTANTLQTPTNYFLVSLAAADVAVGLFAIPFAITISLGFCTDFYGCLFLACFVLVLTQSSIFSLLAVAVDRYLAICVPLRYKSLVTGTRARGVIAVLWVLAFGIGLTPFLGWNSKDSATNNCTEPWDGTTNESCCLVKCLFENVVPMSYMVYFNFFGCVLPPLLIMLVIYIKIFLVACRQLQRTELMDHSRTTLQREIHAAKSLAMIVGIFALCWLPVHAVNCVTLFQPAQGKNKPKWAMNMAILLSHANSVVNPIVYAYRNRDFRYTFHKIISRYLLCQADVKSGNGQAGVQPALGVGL
Summary of the method: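 A2BAR-FlpInCHO cells in stimulation buffer with rolipram were exposed to agonist with no preincubation, then stopped with ethanol, lysed, and cAMP was detected by LANCE. Three to four experiments in duplicate.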

Adenosine receptor A3 = target: T4, Adenosine receptor A3 (Homo sapiens, UniProt P0DMS8); assay: Irreversible agonist activity at human adenosine A3 receptor expressed in Flp-In-CHO cells assessed as effect on forskolin-induced cAMP accumulation incubated for 30 mins by LANCE cAMP detection assay; assay type: functional, cell-based
T4 sequence (P0DMS8 whole entry): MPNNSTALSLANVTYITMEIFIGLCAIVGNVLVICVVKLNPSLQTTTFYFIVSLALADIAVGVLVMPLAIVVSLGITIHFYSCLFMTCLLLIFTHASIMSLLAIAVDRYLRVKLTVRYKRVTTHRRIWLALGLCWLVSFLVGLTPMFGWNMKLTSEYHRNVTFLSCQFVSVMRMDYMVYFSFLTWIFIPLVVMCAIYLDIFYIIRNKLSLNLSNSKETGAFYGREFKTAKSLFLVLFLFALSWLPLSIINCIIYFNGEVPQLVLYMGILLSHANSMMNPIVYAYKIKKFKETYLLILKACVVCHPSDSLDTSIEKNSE
Summary of the method: as §2, with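 “TR-FRET. […]” for “TR-FRET.”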

Adenosine receptor A2a = Adenosine receptor A2a (Homo sapiens, UniProt P29274); assay: Irreversible agonist activity at human adenosine A2A receptor expressed in Flp-In-CHO cells assessed as effect on forskolin-induced cAMP accumulation incubated for 30 mins by LANCE cAMP detection assay; assay type: functional, cell-based
Chain of Adenosine receptor A2a (P29274 whole entry): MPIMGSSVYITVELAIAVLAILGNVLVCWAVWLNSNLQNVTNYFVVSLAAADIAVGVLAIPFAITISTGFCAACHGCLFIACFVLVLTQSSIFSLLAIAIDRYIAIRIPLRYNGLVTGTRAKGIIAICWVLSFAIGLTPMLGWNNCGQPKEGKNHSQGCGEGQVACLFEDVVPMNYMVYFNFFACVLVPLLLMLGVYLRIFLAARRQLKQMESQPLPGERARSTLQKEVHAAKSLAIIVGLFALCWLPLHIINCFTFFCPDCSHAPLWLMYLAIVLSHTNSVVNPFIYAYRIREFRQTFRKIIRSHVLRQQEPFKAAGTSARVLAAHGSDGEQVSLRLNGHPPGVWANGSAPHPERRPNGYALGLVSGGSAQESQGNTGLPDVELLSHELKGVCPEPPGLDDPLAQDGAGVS

## CCNC(=O)[C@H]1O[C@@H](n2cnc3c(N)ncnc32)[C@H](O)[C@@H]1O
[1]
  Activity: Active
Flp-In-CHO [2]
  Activity: inactive
[3]
  Activity: 108%
[4]
  Activity: 57%
[5]
  Activity: 99%
[6]
  Tm: 38.7 °C
Flp-In-CHO [7]
  Activity: inactive
[8]
  ΔTm: 4 °C

## OC[C@H]1O[C@@H](n2cnc3c(NCCCCCCCCCCN=C=S)ncnc32)[C@H](O)[C@@H]1O
[1]
  Activity: Active
Adenosine receptor A1 [9]
  EC50: 79.4 nM
Flp-In-CHO [2]
  Activity: inactive

## O=C(NCc1ccc(Nc2ncnc3c2ncn3[C@@H]2O[C@H](CO)[C@@H](O)[C@H]2O)cc1)c1ccc(S(=O)(=O)F)cc1
[1]
  Activity: Active
Adenosine receptor A1 [9]
  EC50: 1 nM
Flp-In-CHO [2]
  Activity: inactive
[10]
  Activity: Active
[3]; filed as agonist
  Activity: 16%
[4]
  Activity: 134%
[5]; filed as agonist
  Activity: Active
[6]
  Tm: 46.7 °C
Adenosine receptor A1 [11]
  EC50: 0.912 nM
Adenosine receptor A2b
  EC50: 117 nM
Adenosine receptor A3
  EC50: 135 nM
Flp-In-CHO [7]
  Activity: inactive

## OC[C@H]1O[C@@H](n2cnc3c(Nc4ccc(CN=C=S)cc4)ncnc32)[C@H](O)[C@@H]1O
[1]
  Activity: Active
Adenosine receptor A1 [9]
  EC50: 20 nM
Flp-In-CHO [2]
  Activity: inactive
[10]
  Activity: Active
[6]
  Tm: 42.7 °C
Adenosine receptor A1 [11]
  EC50: 269 nM
Adenosine receptor A2a
  EC50: 646 nM
Adenosine receptor A2b
  EC50: 708 nM
Adenosine receptor A3
  EC50: 347 nM
Flp-In-CHO [7]
  Activity: inactive

## O=C(NCCCCCCNc1ncnc2c1ncn2[C@@H]1O[C@H](CO)[C@@H](O)[C@H]1O)C1=CC2C=CC1CC2 (stereo partly drawn)
Adenosine receptor A1 [9]
  EC50: 15.8 nM
Flp-In-CHO [2]
  Activity: inactive

## O=C(NCCCCCCNc1ncnc2c1ncn2[C@@H]1O[C@H](CO)[C@@H](O)[C@H]1O)c1ccc(S(=O)(=O)F)cc1
Flp-In-CHO [2]
  Activity: inactive

## O[C@H]1CC[C@H](Nc2nc(-c3ccccc3)nc3[nH]ccc23)CC1
[5]; filed as agonist
  Activity: 37%

## O=C(NCCNc1ncnc2c1ncn2[C@@H]1O[C@H](CO)[C@@H](O)[C@H]1O)C1=CC2C=CC1CC2 (stereo partly drawn)
Flp-In-CHO [2]
  Activity: inactive

## OC[C@H]1O[C@@H](n2cnc3c(NCCCCCCCCCCNC(=S)Nc4ccc(N=C=S)cc4)ncnc32)[C@H](O)[C@@H]1O
Flp-In-CHO [2]
  Activity: inactive

## O=C(NCCCCCCCCCCNc1ncnc2c1ncn2[C@@H]1O[C@H](CO)[C@@H](O)[C@H]1O)C1=CC2C=CC1CC2 (stereo partly drawn)
Adenosine receptor A1 [9]
  EC50: 25.1 nM
Flp-In-CHO [2]
  Activity: inactive

## OC[C@H]1O[C@@H](n2cnc3c(Nc4ccc(CNC(=S)Nc5ccc(N=C=S)cc5)cc4)ncnc32)[C@H](O)[C@@H]1O
[1]
  Activity: Active
Adenosine receptor A1 [9]
  EC50: 1.58 nM
Flp-In-CHO [2]
  Activity: inactive
[10]
  Activity: Active
[3]; filed as agonist
  Activity: 8%
[4]
  Activity: 124%
[5]; filed as agonist
  Activity: Active
[6]
  Tm: 46.6 °C
Adenosine receptor A1 [11]
  EC50: 55 nM
Adenosine receptor A2a
  EC50: 67.6 nM
Adenosine receptor A2b
  EC50: 224 nM
Adenosine receptor A3
  EC50: 44.7 nM
Flp-In-CHO [7]
  Activity: inactive

## OC[C@H]1O[C@@H](n2cnc3c(NCCCCCCN=C=S)ncnc32)[C@H](O)[C@@H]1O
Flp-In-CHO [2]
  Activity: inactive

## OC[C@H]1O[C@@H](n2cnc3c(NCCNC(=S)Nc4ccc(N=C=S)cc4)ncnc32)[C@H](O)[C@@H]1O
Adenosine receptor A1 [9]
  EC50: 3.16 nM
Flp-In-CHO [2]
  Activity: inactive
[10]
  Activity: Active

## O=C(NCCCCCCCCCCNc1ncnc2c1ncn2[C@@H]1O[C@H](CO)[C@@H](O)[C@H]1O)c1ccc(S(=O)(=O)F)cc1
Flp-In-CHO [2]
  Activity: inactive

## CCCn1c(=O)c2nc(C3CCCC3)[nH]c2n(CCCOC(=O)c2ccc(S(=O)(=O)F)cc2)c1=O
[3]; filed as agonist
  Activity: 2%
[4]; filed as agonist
  Activity: 37%
[5]; filed as agonist
  Activity: 32%

## O=C(NCc1ccc(Nc2ncnc3c2ncn3[C@@H]2O[C@H](CO)[C@@H](O)[C@H]2O)cc1)C1=CC2C=CC1CC2 (stereo partly drawn)
[1]
  Activity: Active
Adenosine receptor A1 [9]
  EC50: 1.58 nM
Flp-In-CHO [2]
  Activity: inactive

## OC[C@H]1O[C@@H](n2cnc3c(NCCCCCCNC(=S)Nc4ccc(N=C=S)cc4)ncnc32)[C@H](O)[C@@H]1O
Flp-In-CHO [2]
  Activity: inactive

## OC[C@H]1O[C@@H](n2cnc3c(NCCN=C=S)ncnc32)[C@H](O)[C@@H]1O
Adenosine receptor A1 [9]
  EC50: 158 nM
Flp-In-CHO [2]
  Activity: inactive
